As a reminder, the IC50 is the midpoint of a concentration-inhibition curve.

Values after ≈ are worked out from the molar mass of the structure shown. “Also recorded” adds a separate entry of the source. Like-named read-outs stand apart in the source and are kept apart here.

The text below walks through data of paper PMC11809490 (RSC Advances, 2025).

One series relates to P388. Particulars: cited from earlier work.
The test system of another series is A-549. The settings on record: cited from earlier work.
In a further series the test system is HCT-8. The settings on record: cited from earlier work.
The next series relates to MDA-MB-231. The settings on record: cited from earlier work.
A further series concerns PC3. The experiment in a line: MTT assay, cytotoxicity. The class given is cell-based, human. Particulars: Homo sapiens, PC-3, 48 h, read-out: IC50 PC3. A digest of the protocol: (§1)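 Cells in medium with 10% FBS, streptomycin and penicillin; 5000 cells per well. After 12 h, test compounds added at 0.1–40 μM, with 0.1% DMSO as vehicle, for 48 h. Then serum-free medium and MTT (5 mg mL−1) at 4:1 for 4 h at 37 °C. Formazan dissolved in DMSO, absorbance at 570 nm, normalized to DMSO control. IC50 from sigmoidal variable-slope nonlinear regression.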

The subject of series [1] is C4-2 cells. The experiment in a line: Intracellular ROS levels, H2DCFDA staining. The settings on record: 10 μM and 20 μM, 48 h. Format: cell-based, human. A digest of the protocol: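 C4-2 cells on coverslips got DMSO, test compound or H2O2 (10 μM) for 48 h. The figure legend gives test compound at 10 and 20 μM. Cells washed with PBS and loaded with H2DCFDA (2 μM final) in PBS, 40 min at 37 °C. Green signal imaged in FITC channel and expressed relative to DMSO. Three independent replicates; Student's t-test.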

Series [2] relates to C4-2 cells. Nature of the series: Acridine orange/ethidium bromide assay. Format: cell-based, human. Particulars: 10 and 20 μM, 48 h. In outline:
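C4-2 cells (0.25 × 10^5) seeded on 12 mm coverslips for 12 h, then given DMSO or test compound (10 and 20 μM) for 48 h. After PBS wash, stained with AO (100 μg mL−1) plus EB (100 μg mL−1) in PBS for 20 min. Washed and imaged by fluorescence microscopy: FITC channel for green (AO, all cells), TRITC for red (EB, dead cells).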

A further series relates to HEK293. Nature of the series: MTT assay, cytotoxicity to normal cells. Format: cell-based, human. In outline: as §1
(In general: Tetrazolium dyes change colour on reduction, which living cells bring about.)

For a further series, the system named is MCF7. Nature of the series: MTT assay, cytotoxicity. Particulars: Homo sapiens, MCF7, 48 h, read-out: IC50 MCF7. Format: cell-based, human. A digest of the protocol:
as §1

Series [3] deals with C4-2 cells. The experiment in a line: JC-1 staining, mitochondrial depolarization. Format: cell-based, human. Particulars: 10 μM or 20 μM, 48 h. A digest of the protocol: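 C4-2 cells (0.25 × 10^5) on 12 mm coverslips, seeded 12 h, then exposed to DMSO or test compound (10 or 20 μM) for 48 h. After PBS wash, incubated with JC-1 (2 μM) in PBS for 20 min. Imaged in FITC and TRITC channels: orange aggregates mark polarized mitochondria, green marks depolarized.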

Another series concerns p-53 and c-jun. Nature of the series: Level of p-53 and c-jun. Format: cell-based.
In series [4] the test system is C4-2 cells. Nature of the series: Clonogenic assay. The class given is cell-based, human. Particulars: 10 μM or 20 μM, 10 days. In outline:
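1000 C4-2 cells plated per well and exposed to test compound at 10 or 20 μM. […] Incubated 10–12 days, washed with PBS and fixed in cold methanol:acetic acid (3:1) for 5–10 min. Colonies photographed for number and size. Run in duplicate.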

A further series has as its system tubulin in C4-2 cells. The experiment in a line: Tubulin immunofluorescence. Format: cell-based, human. Particulars: 10 μM and 20 μM, 48 h. In outline: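 Fixed and permeabilized with ice-cold methanol. Blocked 1 h in 2% BSA/1% Triton X-100 in PBS. Tubulin antibody overnight at 4 °C, then FITC goat anti-mouse secondary 3 h in the dark. Imaged in FITC and DAPI channels.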

In series [5] the test system is prostate, breast, epithelial cancer cells. The experiment in a line: MTT assay, all tested cancer cell lines together. The class given is cell-based, human. A digest of the protocol: as §1
In the next series the test system is 22Rv1. The experiment in a line: MTT assay, cytotoxicity. Format: cell-based, human. Particulars: Homo sapiens, 22Rv1, 48 h, read-out: IC50 22Rv1. In outline: as §1
A further series has as its system C4-2. Nature of the series: MTT assay, cytotoxicity. Format: cell-based, human.

Turning to `CN1C[C@@H](c2c[nH]c3cc(Br)ccc23)N(C)C[C@@H]1c1c[nH]c2cc(Br)ccc12` [Dragmacidin B], the “IC50 P388” value with P388 was 15 µg/mL (≈ 29.9 µM). The “IC50 A-549” value in the series on A-549 was 1 to 10 µg/mL. For the same molecule, the “IC50 HCT-8” value in the series on HCT-8 is 1 to 10 µg/mL. In addition, the “IC50 MDA-MB-231” value in the series on MDA-MB-231 was 1 to 10 µg/mL.
As to `CCCOc1ccc2[nH]cc(C(=O)C(C#N)=Cc3cn(CC)c4ccccc34)c2c1` [21j, 3-(1-Ethyl-1H-indol-3-yl)-2-(5-propoxy-1H-indole-3-carbonyl)acrylonitrile], the IC50 is 5600 nM in the series on PC3; over 40000 nM in the series with HEK293 (Homo sapiens, HEK293, 48 h, read-out: IC50 HEK293); 1200 nM in the series with MCF7; 2900 nM in the series on 22Rv1; 900 nM in the series with C4-2 (Homo sapiens, C4-2, 48 h, read-out: IC50 C4-2, MTT, 48 h treatment, 0.1-40 μM); 980 nM in the series with C4-2 (read-out: IC50 C4-2, MTT, 48 h treatment, 0.1-40 μM). For the same molecule, the “ROS levels (DCFDA)” value in the series on C4-2 cells [1] is on record as “robust increase in ROS levels; also recorded: raises the levels of ROS”. Besides, the “cell death / apoptosis by AO-EB staining” value in the series on C4-2 cells [2] is “robust cell death; also recorded: induced substantial apoptosis”. In addition, the “cytotoxicity to normal HEK293 cells, in words” value in the series with HEK293 was “no notable impact”. The “mitochondrial depolarization (JC-1)” value in the series on C4-2 cells [3] is reported as “induced significant mitochondrial depolarization; also recorded: induces mitochondrial depolarization”. Moreover, in the series on p-53 and c-jun, the “level of p-53 and c-jun” value was “upregulate the level of p-53 and c-jun”. Also, in the series with C4-2 cells [4], the “number and size of colonies” value was “significantly inhibited the number and size of colonies; also recorded: inhibits colony formation”. The “tubulin assembly (β-tubulin antibody staining)” value in the series with tubulin in C4-2 cells was “significant loss of tubulin assembly; also recorded: increases tubulin depolymerization”. In addition, the “cytotoxicity against the tested cancer cells, in words (SAR)” value in series [5] is given as “significantly enhanced cytotoxicity; also recorded: most effective compound across all cancer cell lines tested”.
